Test results taken from article PMC3793015 (Journal of agricultural and food chemistry, 2013).

Experiments:
[1] = test system: LPS-induced production of NO in RAW 264.7 cells; test: LPS-induced production of NO; assay type: cell-based, murine; details: RAW 264.7, data not shown
Outline: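 RAW 264.7 cells, 2 days post-confluence, were pretreated 2 h with compound (DMSO stock into 10% FBS medium). They were then stimulated 16 h with 5 ng/mL E. coli O111:B4 LPS. NO production was estimated as medium nitrite by the Griess reaction.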

[2] = test system: RAW 264.7; test: Cytotoxicity of α-MG; assay type: cell-based, murine; details: read-out: IC50 (cytotoxicity); RAW 264.7, 24 h, 10% FBS delivery
Outline: (§1)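 Cytotoxicity was judged by phase-contrast morphology and MTT reduction to formazan after exposure to increasing compound concentrations. Exposure was 24 h for RAW 264.7, MDM, HepG2 and HT-29, 8 h for PMA-differentiated THP-1, and 4 h for differentiated Caco-2. Delivery was DMSO into 10% FBS medium for RAW 264.7, THP-1 and HepG2; FBS-complexed compound at 10% FBS in RPMI 1640 for MDM; Tween 40 micelles for Caco-2 and HT-29.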

[3] = test system: MDM cells; test: Cellular uptake and metabolism of α-MG; assay type: in vitro ADME, human; details: 24 h
Outline: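 Monocytes came from buffy-coat mononuclear cells, isolated on Ficoll and by clumping, then differentiated 6 days with 50 ng/mL M-CSF (97% CD14/CD11b-positive). Compound (3.3 μM) was delivered in 100% FBS, diluted to 10% FBS in RPMI 1640, for 24 h. Activated cultures first had 100 ng/mL LPS for 4 h, then a PBS wash. Medium and cells were analysed separately by RP-HPLC, including conjugates; mean ± SD, n ≥ 5.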

[4] = test system: HepG2; test: Cytotoxicity of α-MG; assay type: cell-based, human; details: read-out: IC50 (cytotoxicity); HepG2, 24 h, 10% FBS delivery
Outline: as §1

[5] = test system: IL-8 secretion by macrophage-like THP-1 cells; test: IL-8 secretion; assay type: cell-based, human
Outline: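 THP-1 cells, differentiated with 100 nM PMA for 48 h, were pretreated with compound added as a DMSO stock to 10% FBS medium, then stimulated with E. coli O111:B4 LPS. Supernatant IL-8 was measured by ELISA in LPS-treated and unstimulated cultures.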

[6] = test system: RAW 264.7 cells; test: Cellular uptake and metabolism of α-MG; assay type: in vitro ADME, murine
Outline: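 RAW 264.7 cells, 2 days post-confluence, received 7.7 μM compound (DMSO stock into 10% FBS medium) for 24 h. LPS-activated cultures had 5 ng/mL LPS for 4 h, then a PBS wash, before compound. Cells and medium were collected together because some cells were nonadherent. Samples were extracted and analysed by RP-HPLC for free and glucuronidated/sulfated xanthones, as % of initial concentration.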

[7] = test system: Caco-2 cells; test: Cellular uptake, metabolism and transport of α-MG on Transwell inserts; assay type: in vitro ADME, human
Outline: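 Caco-2 cells were differentiated 21–25 days post-confluence on Transwell inserts. Compound (12 μM) in Tween 40 micelles was added apically for 24 h. Activated cultures had 5 ng/mL IL-1β for 4 h, then a PBS wash. Apical medium, basolateral medium and cell monolayer were collected separately and analysed by RP-HPLC for free and conjugated xanthones. Amounts are % of initial compound; mean ± SD, n ≥ 5.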

[8] = test system: HT-29 cells; test: Cellular uptake and metabolism of α-MG; assay type: in vitro ADME, human
Outline: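 HT-29 monolayers, 2 days post-confluence, given 8.5 μM compound in Tween 40 micelles in medium for 24 h. Activated cultures had 800 ng/mL LPS for 4 h, then a PBS wash, before compound. Spent medium and cells were collected separately, extracted and analysed by RP-HPLC, including glucuronide/sulfate conjugates. Xanthones were identified by retention time and UV spectrum and quantified against five-point mangostin standard curves. Results are given as % of initial compound; mean ± SD, n ≥ 5.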

[9] = test system: HepG2 cells; test: Cellular uptake and metabolism of α-MG; assay type: in vitro ADME, human
Outline: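 HepG2 monolayers, 2 days post-confluence, received 9.0 μM compound as a DMSO stock added to 10% FBS medium for 24 h. Activated cultures had 10 ng/mL TNF-α for 4 h and a PBS wash first. Medium and cells were collected separately, extracted and analysed by RP-HPLC for free and glucuronidated/sulfated xanthones. Quantification used retention time, UV spectrum and five-point standard curves, as % of initial amount; mean ± SD, n ≥ 5.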

[10] = test system: IL-8 secretion by colonic HT-29 cells; test: IL-8 secretion; assay type: cell-based, human
Outline: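 HT-29 monolayers, 2 days post-confluence, were pretreated with compound delivered in Tween 40 micelles. Activation used LPS from E. coli O111:B4. IL-8 secreted into the medium was quantified by ELISA, in both activated and nonactivated cultures.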

[11] = RAW 264.7, combined medium and cells, 7.7 μM, 24 h
[12] = 24 h after addition of α-MG, control cultures, nd: not detected
[13] = Caco-2 Transwell, 12 μM apical, 24 h

In the case of `COc1c(O)cc2oc3cc(O)c(CC=C(C)C)c(O)c3c(=O)c2c1CC=C(C)C` [α-MG, α-mangostin], the “inhibition of LPS-induced production of NO” value (“inhibition … of NO” for short) ([1]; 1 μM) is reported as 50%, the “inhibition … of NO” value ([1]; 3 μM) is reported as 61% and the “inhibition … of NO” value ([1]; 10 μM) is reported as 78%. For the same molecule, the IC50 [2] was 23 µM, the “free xanthones in spent medium, of initial α-MG” value ([3]; 3.3 μM, control) was 57 ± 4% and the “free α-MG in cells, of total” value ([3]; 3.3 μM, control) was 22 ± 5%. The “glucuronidated/sulfated conjugates of α-MG in cells, of total” value ([3]; 3.3 μM, control) was 20 ± 10%, the “recovery of α-MG equivalents added” value [3] was 99 ± 12% and the IC50 [4] was 25 µM. For the same molecule, the “inhibition of IL-8 chemokine secretion” value ([5]; activated THP-1, 10 μM pretreatment 4 h, LPS 0.1 ng/mL 4 h) was 30–40%, the “effect on secretion of IL-8” value ([5]; nonactivated THP-1 cultures) was “not altered” and the “recovery of α-MG” value ([6]; RAW 264.7, 24 h incubation) was 80 ± 6%. The “ratio of free to conjugated xanthones, activated vs control” value ([6]; RAW 264.7, LPS treatment, data not shown) was “increased”, the “free α-MG, of initial concentration” value [6, 11] was 18 ± 3% and the “glucuronidated/sulfated conjugates, of initial concentration” value [6, 11] was 61 ± 6%. For the same molecule, the “xanthone in media, Caco-2” value ([7]; 0 h, amount of α-MG at start) was 20741 ± 261 pmol/dish, the “intracellular profile table, α-MG at 0 h, Caco-2” value ([7]; 0 h, control cultures) was 20741 ± 261 pmol/dish and the “intracellular xanthone, Caco-2” value [7, 12] was 3000 ± 551 pmol/dish. The “ratio of free to conjugated xanthones in apical medium, activated vs control” value ([7]; Caco-2, 5 ng/mL IL-1β, 24 h, p < 0.05) was “increased”, the “recovery of xanthones, of α-MG added” value ([7]; Caco-2, 24 h) was “approximately 65%” and the “amount of xanthones and ratio of conjugated to free xanthones transported into basolateral compartment” value ([7]; Caco-2, treatment with IL-1β vs control, p < 0.05) was “increased”. The “conjugated xanthones in basolateral medium” value [7, 13] was 1.7 ± 0.3%, the “conjugated xanthones in cells” value [7, 13] was 10 ± 3% and the “conjugates in apical medium” value [7, 13] was 11 ± 2%. For the same molecule, the “free xanthones in apical medium” value [7, 13] was 35 ± 1%, the “free xanthones in basolateral medium” value [7, 13] was 0.8 ± 0.1% and the “free xanthones in cells” value [7, 13] was 6 ± 0.6%. The “xanthones in apical medium (total), of initial α-mangostin” value [7, 13] was 47 ± 3%, the “xanthones in basolateral medium (total), of initial α-mangostin” value [7, 13] was 3 ± 0.3% and the “xanthones in cells (total), of initial α-mangostin” value [7, 13] was 16 ± 3%. For the same molecule, the “intracellular ratio of free to conjugated xanthones, activated vs control” value ([7]; Caco-2 cells, 5 ng/mL IL-1β 4 h before α-MG, 24 h, p < 0.05) was “increased”, the “xanthone in media, HT-29” value ([8]; 0 h, amount of α-MG at start) was 16517 ± 373 and the “intracellular profile table, α-MG at 0 h, HT-29” value ([8]; 0 h, control cultures) was 16517 ± 373. The “intracellular xanthone, HT-29” value [8, 12] was 807 ± 178, the “ratio of free to conjugated xanthones in medium, activated vs control” value ([8]; HT-29, 800 ng/mL LPS 4 h before α-MG, 24 h, p < 0.05) was “increased” and the “free xanthones in medium, of initial α-MG” value ([8]; HT-29, 8.5 μM, 24 h, control) was 7 ± 2%. The “nonconjugated xanthones in cells” value ([8]; HT-29, 8.5 μM, 24 h, control) was “only traces”, the “phase II conjugates in cells, of α-MG added” value ([8]; HT-29, 8.5 μM, 24 h, control) was 5 ± 1% and the “phase II conjugates in medium, of α-MG added” value ([8]; HT-29, 8.5 μM, 24 h, control) was 42 ± 3%. The “recovery of α-MG” value ([8]; HT-29, 24 h incubation) was 54 ± 4%, the “xanthone in media, HepG2” value ([9]; 0 h, amount of α-MG at start) was 17834 ± 115 pmol/dish and the “intracellular profile table, α-MG at 0 h, HepG2” value ([9]; 0 h, control cultures) was 17834 ± 115 pmol/dish. The “intracellular xanthone, HepG2” value [9, 12] was 9344 ± 298 pmol/dish, the “intracellular ratio of free to conjugated xanthones, activated vs control” value ([9]; HepG2, 10 ng/mL TNF-α 4 h before α-MG, 24 h, p < 0.05) was “increased” and the “free xanthones in spent medium, of initial α-MG” value ([9]; HepG2, 9.0 μM, 24 h, control) was 36 ± 2%. For the same molecule, the “free α-MG in cells, of total” value ([9]; HepG2, 9.0 μM, 24 h, control) was 27 ± 3%, the “glucuronidated/sulfated conjugates of α-MG in cells, of total” value ([9]; HepG2, 9.0 μM, 24 h, control) was 29 ± 3% and the “recovery of α-MG equivalents added” value ([9]; HepG2, 24 h) was 91 ± 4%. For the same molecule, the “inhibition of IL-8 chemokine secretion” value ([10]; activated HT-29, 10 μM pretreatment 1 h, LPS 100 ng/mL 16 h) was 30–40% and the “effect on basal secretion of IL-8” value ([10]; nonactivated HT-29 cultures) was “more than doubled”.
